# “And” between values parts separate entries of the source, which are not always exact repeats. Identical values can stand only once.
# Key:
# [1] = Average half life period was determined; assay type: ADME
# [2] = Half life period was determined; assay type: ADME; details: rat
# [3] = Half life period for first alkylation reaction was determined; assay type: ADME
# How it was run: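 Half-life derived from the k1 value (first alkylation, i.e. mustard disappearance), measured by 31P NMR in 1 M lutidine, "pH" 7.4, 37 °C, with trapping agent.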
# [4] = First order rate constant for Alkylation reaction by the compound (17 mM) at temperature 37 degrees C with 1 M lutidine at pH 7.4 in the presence of 10 mol equiv of sodium thiosulfate; assay type: functional
# How it was run: (§1)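 Run by 31P NMR in 1 M lutidine (D2O), "pH" 7.4 (corrected meter reading), 37 °C, with 10 mol equiv sodium thiosulfate as trapping agent. Overlapping A, B and C resonances were resolved by least-squares fitting to three Lorentzians or by Lorentz–Gauss resolution enhancement. This gave concentration–time estimates, from which k1 and k2 were derived.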
# [5] = First order rate constant for Alkylation reaction by the compound (17 mM) at temperature 27 degrees C with 1 M lutidine at pH 7.4 in the presence of 10 mol equiv of 2-mercaptoethanol; assay type: functional
# How it was run: (§2)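 Decomposition followed over time by 31P NMR in 1 M lutidine buffer made with D2O, "pH" 7.4 (meter reading plus 0.4 unit for the deuterium isotope effect), with 2-mercaptoethanol as trapping agent. Concentrations of species A, B and C were tracked against time, and k1 (first alkylation) and k2 (second alkylation) were derived from them.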
# [6] = Second order rate constant for Alkylation reaction by the compound (17 mM) at temperature 37 degrees C with 1 M lutidine at pH 7.4 in the presence of 10 mol equiv of sodium thiosulfate; assay type: functional; how it was run: as §1
# [7] = Pka value at 20 degrees C
# How it was run: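 31P NMR chemical shift recorded in unbuffered water as a function of solution pH at 20 °C. The shift versus pH data were fitted to the Henderson–Hasselbalch equation to give the pKa.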
# [8] = Second order rate constant for Alkylation reaction by the compound (17 mM) at temperature 37 degrees C with 1 M lutidine at pH 7.4 in the presence of 10 mol equiv of 2-mercaptoethanol; assay type: functional; how it was run: as §2
# [9] = Second order rate constant for Alkylation reaction by the compound (11 mM) at temperature 20 degrees C with 1 M lutidine at pH 7.4 in the presence of 63 mol equiv of 2-mercaptoethanol; assay type: functional; how it was run: as §2
# [10] = Second order rate constant for Alkylation reaction by the compound (17 mM) at temperature 27 degrees C with 1 M lutidine at pH 7.4 in the presence of 10 mol equiv of 2-mercaptoethanol; assay type: functional; how it was run: as §2
# [11] = First order rate constant for Alkylation reaction by the compound (17 mM) at temperature 37 degrees C with 1 M lutidine at pH 7.4 in the presence of 10 mol equiv of 2-mercaptoethanol; assay type: functional; how it was run: as §2
# [12] = Second order rate constant for Alkylation reaction by the compound (17 mM) at temperature 47 degrees C with 1 M lutidine at pH 7.4 in the presence of 10 mol equiv of 2-mercaptoethanol; assay type: functional; how it was run: as §2
# [13] = First order rate constant for Alkylation reaction by the compound (11 mM) at temperature 20 degrees C with 1 M lutidine at pH 7.4 in the presence of 63 mol equiv of 2-mercaptoethanol; assay type: functional; how it was run: as §2
# [14] = First order rate constant for Alkylation reaction by the compound (17 mM) at temperature 20 degrees C with 1 M lutidine at […] in the presence of 10 mol equiv of 2-mercaptoethanol; assay type: functional
# [15] = First order rate constant for Alkylation reaction by the compound (17 mM) at temperature 47 degrees C with 1 M lutidine at pH 7.4 in the presence of 10 mol equiv of 2-mercaptoethanol; assay type: functional; how it was run: as §2
Structure (SMILES),half-life [1],half-life [2],T1/2 [3],K1 [4],K1 [5],K2 [6],Pka [7],K2 [8],K2 [9],K2 [10],K1 [11],K2 [12],K1 [13],K1 [14],K1 [15]
O=P1(NCCCl)OCCC(O)N1CCCl (stereo unspecified) [ALDOIFOSFAMIDE],44 min,60 min,–,–,–,–,–,–,–,–,–,–,–,–,–
OC1CCOP(NCCCl)N1CCCl (trans isomer),62 min,–,–,–,–,–,–,–,–,–,–,–,–,–,–
O=P(O)(NCCCl)NCCCl [PALIFOSFAMIDE],–,–,77 min and 171 min,8.29 10e-3 min-1,2.36 10e-3 min-1,4.29 10e-3 min-1,4.28,4.05 10e-3 min-1,0.63 10e-3 min-1,1.14 10e-3 min-1,9.03 10e-3 min-1,20 10e-3 min-1,1.07 10e-3 min-1,1.2 10e-3 min-1,34.3 10e-3 min-1
